From ChEMBL document CHEMBL5058577, “EUbOPEN Chemogenomics Library 2 (Multiplex)” (2022)

Tested on: HEK-293T
Test: Multiplex assay against HEK293T
Assay type: toxicity, cell-based
Conditions: human
Method in brief: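 Cells stained live at seeding with Hoechst33342, BioTracker Green Microtubule Cytoskeleton Dye, MitoTracker Red and Annexin V Alexa Fluor 680 were imaged on a CQ1 microscope at 37°C and 5% CO2 after compound addition. Their classification by CellPathfinder machine-learning gating ran from Hoechst high-intensity objects versus normal cells, to healthy, pyknosed or fragmented nuclei among normal cells, to mitotic or apoptotic among pyknosed cells. Tubulin, mitochondrial-mass and membrane-permeability phenotypes are per cents of healthy-nucleus cells.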

[1] = 12 h, 1 µM, compound concentration 1 uM, replicate 1
[2] = 12 h, 1 µM, compound concentration 1 uM, replicate 2
[3] = 12 h, 10 µM, compound concentration 10 uM, replicate 1
[4] = 12 h, 10 µM, compound concentration 10 uM, replicate 2
[5] = 24 h, 1 µM, compound concentration 1 uM, replicate 1
[6] = 24 h, 1 µM, compound concentration 1 uM, replicate 2
[7] = 24 h, 10 µM, compound concentration 10 uM, replicate 1
[8] = 24 h, 10 µM, compound concentration 10 uM, replicate 2
[9] = 48 h, 1 µM, compound concentration 1 uM, replicate 1
[10] = 48 h, 1 µM, compound concentration 1 uM, replicate 2
[11] = 48 h, 10 µM, compound concentration 10 uM, replicate 1
[12] = 48 h, 10 µM, compound concentration 10 uM, replicate 2

Cn1cc(C(=O)OCC2CCN(CCNS(C)(=O)=O)CC2)c2ccccc21
Population Apoptotic (%) [1]: 39%
Population Fragmented Nuclei (%) [1]: 5%
Population Healthy Nuclei (%) [1]: 83%
Population Hoechst High Intensity Objects (%) [1]: 7%
Population Membrane Permeable-Phenotype (%) [1]: 0%
Population Mitochondria Different-Phenotype (%) [1]: 35%
Population Mitotic Cells (%) [1]: 60%
Population Normal (%) [1]: 92%
Population Pyknosed Nuclei (%) [1]: 10%
Population Tubulin-Different-Phenotype (%) [1]: 22%
Total Cell Count [1]: 466
Population Apoptotic (%) [2]: 56%
Population Fragmented Nuclei (%) [2]: 9%
Population Healthy Nuclei (%) [2]: 76%
Population Hoechst High Intensity Objects (%) [2]: 8%
Population Mitochondria Different-Phenotype (%) [2]: 62%
Population Mitotic Cells (%) [2]: 43%
Population Normal (%) [2]: 91%
Population Pyknosed Nuclei (%) [2]: 14%
Population Tubulin-Different-Phenotype (%) [2]: 28%
Total Cell Count [2]: 248
Population Apoptotic (%) [3]: 47%
Population Fragmented Nuclei (%) [3]: 10%
Population Healthy Nuclei (%) [3]: 73%
Population Hoechst High Intensity Objects (%) [3]: 6%
Population Membrane Permeable-Phenotype (%) [3]: 0%
Population Mitochondria Different-Phenotype (%) [3]: 55%
Population Mitotic Cells (%) [3]: 52%
Population Normal (%) [3]: 93%
Population Pyknosed Nuclei (%) [3]: 15%
Population Tubulin-Different-Phenotype (%) [3]: 53%
Total Cell Count [3]: 479
Population Apoptotic (%) [4]: 43%
Population Healthy Nuclei (%) [4]: 71%
Population Hoechst High Intensity Objects (%) [4]: 10%
Population Mitochondria Different-Phenotype (%) [4]: 73%
Population Mitotic Cells (%) [4]: 56%
Population Normal (%) [4]: 89%
Population Pyknosed Nuclei (%) [4]: 18%
Population Tubulin-Different-Phenotype (%) [4]: 47%
Total Cell Count [4]: 393
Population Apoptotic (%) [5]: 29%
Population Fragmented Nuclei (%) [5]: 6%
Population Healthy Nuclei (%) [5]: 82%
Population Hoechst High Intensity Objects (%) [5]: 4%
Population Membrane Permeable-Phenotype (%) [5]: 1%
Population Mitochondria Different-Phenotype (%) [5]: 21%
Population Mitotic Cells (%) [5]: 70%
Population Normal (%) [5]: 95%
Population Pyknosed Nuclei (%) [5]: 10%
Population Tubulin-Different-Phenotype (%) [5]: 16%
Total Cell Count [5]: 650
Population Apoptotic (%) [6]: 48%
Population Fragmented Nuclei (%) [6]: 12%
Population Healthy Nuclei (%) [6]: 76%
Population Hoechst High Intensity Objects (%) [6]: 5%
Population Membrane Permeable-Phenotype (%) [6]: 0%
Population Mitochondria Different-Phenotype (%) [6]: 42%
Population Mitotic Cells (%) [6]: 51%
Population Normal (%) [6]: 94%
Population Tubulin-Different-Phenotype (%) [6]: 17%
Total Cell Count [6]: 283
Population Apoptotic (%) [7]: 35%
Population Fragmented Nuclei (%) [7]: 11%
Population Healthy Nuclei (%) [7]: 74%
Population Hoechst High Intensity Objects (%) [7]: 5%
Population Membrane Permeable-Phenotype (%) [7]: 1%
Population Mitochondria Different-Phenotype (%) [7]: 43%
Population Mitotic Cells (%) [7]: 64%
Population Normal (%) [7]: 94%
Population Pyknosed Nuclei (%) [7]: 13%
Population Tubulin-Different-Phenotype (%) [7]: 50%
Total Cell Count [7]: 587
Population Apoptotic (%) [8]: 48%
Population Fragmented Nuclei (%) [8]: 10%
Population Healthy Nuclei (%) [8]: 79%
Population Hoechst High Intensity Objects (%) [8]: 6%
Population Membrane Permeable-Phenotype (%) [8]: 0%
Population Mitochondria Different-Phenotype (%) [8]: 56%
Population Mitotic Cells (%) [8]: 51%
Population Normal (%) [8]: 93%
Population Pyknosed Nuclei (%) [8]: 9%
Population Tubulin-Different-Phenotype (%) [8]: 37%
Total Cell Count [8]: 491
Population Apoptotic (%) [9]: 25%
Population Fragmented Nuclei (%) [9]: 12%
Population Healthy Nuclei (%) [9]: 78%
Population Hoechst High Intensity Objects (%) [9]: 3%
Population Membrane Permeable-Phenotype (%) [9]: 1%
Population Mitochondria Different-Phenotype (%) [9]: 12%
Population Mitotic Cells (%) [9]: 74%
Population Normal (%) [9]: 96%
Population Pyknosed Nuclei (%) [9]: 8%
Population Tubulin-Different-Phenotype (%) [9]: 10%
Total Cell Count [9]: 1090
Population Apoptotic (%) [10]: 44%
Population Fragmented Nuclei (%) [10]: 11%
Population Healthy Nuclei (%) [10]: 82%
Population Hoechst High Intensity Objects (%) [10]: 4%
Population Membrane Permeable-Phenotype (%) [10]: 3%
Population Mitochondria Different-Phenotype (%) [10]: 23%
Population Mitotic Cells (%) [10]: 55%
Population Normal (%) [10]: 95%
Population Pyknosed Nuclei (%) [10]: 6%
Population Tubulin-Different-Phenotype (%) [10]: 11%
Total Cell Count [10]: 490
Population Apoptotic (%) [11]: 38%
Population Fragmented Nuclei (%) [11]: 16%
Population Healthy Nuclei (%) [11]: 77%
Population Hoechst High Intensity Objects (%) [11]: 6%
Population Membrane Permeable-Phenotype (%) [11]: 1%
Population Mitochondria Different-Phenotype (%) [11]: 31%
Population Mitotic Cells (%) [11]: 61%
Population Normal (%) [11]: 93%
Population Pyknosed Nuclei (%) [11]: 6%
Population Tubulin-Different-Phenotype (%) [11]: 28%
Total Cell Count [11]: 883
Population Fragmented Nuclei (%) [12]: 13%
Population Healthy Nuclei (%) [12]: 79%
Population Hoechst High Intensity Objects (%) [12]: 4%
Population Membrane Permeable-Phenotype (%) [12]: 0%
Population Mitochondria Different-Phenotype (%) [12]: 37%
Population Normal (%) [12]: 95%
Population Tubulin-Different-Phenotype (%) [12]: 26%
Total Cell Count [12]: 758
